Published values pooled from the literature.
Each line is one published result; the experiments were not run side by side.
Target: Phosphorylase b kinase gamma catalytic chain, skeletal muscle/heart isoform (PHKG1, Homo sapiens, UniProt Q16816)

c1ccc(CNc2nc(N3CCOc4ccccc43)nc3c2CCCC3)cc1
inhibition (target engagement in cells; inhibitor; chemoproteomics; 20 mM): 2%

COc1cc2ncnc(Nc3ccc(Oc4ccccc4)c(C)c3C)c2cc1OC
inhibition (enzyme activity; inhibitor; 1 µM): 2%

CC(C)(C)c1nc(-c2cccc(NS(=O)(=O)c3c(F)cccc3F)c2F)c(-c2ccnc(N)n2)s1
remaining activity (enzyme activity; inhibitor; radiometric; 1 µM): 97%

Nc1nc(NC2CCCCC2)sc1C(=O)c1ccccc1
remaining activity (enzyme activity; inhibitor; 10 µM): 105%

CC(=O)Nc1c(C(C)=O)c(=O)n(C)c2nc(-c3ccc(Cl)cc3Cl)c(-c3ccc(Cl)cc3)cc12
remaining binding (cell-free assay; competition with immobilised ligand; 1 µM): 100%

CCCS(=O)(=O)Nc1ccc(F)c(C(=O)c2c[nH]c3ncc(-c4ccc(Cl)cc4)cc23)c1F
inhibition (enzyme activity; inhibitor; 1 µM): < 20%

N[C@@H]1CCN(c2nccc(-c3cnn4ncccc34)n2)C1
remaining binding (binding; 1 µM): 100%

O=C1Nc2ccc(Cl)cc2C1=Cc1cc(Cl)c(O)c(Cl)c1
remaining signal (cell-free assay; 0.5 µM): 86.4%

Cn1c(=O)n(-c2ccc(C(C)(C)C#N)cc2)c2c3cc(-c4cnc5ccccc5c4)ccc3ncc21
remaining activity (enzyme activity; inhibitor; 10 µM): 95%

CNC(=O)c1ccc(Nc2ncc(C(F)(F)F)c(NCc3nccnc3N(C)S(C)(=O)=O)n2)cc1
remaining binding (cell-free assay; competition with immobilised ligand; 0.1 µM): 100%

Cc1ccc(C(=O)NCc2ccsc2)cc1C#Cc1cn(C(C)C)c2ncnc(N)c12
activity vs control (enzyme activity; inhibitor; 1 µM): 107%

CN1CC(Oc2cnc(C#N)cc2-c2ccn3nc(NC(=O)C4CC4)cc3c2)C1
inhibition (enzyme activity; inhibitor; 1 µM): 8%

CS(=O)(=O)c1cc(C2(NC(=O)c3cncc4c3cnn4-c3ccc(F)cc3)CC2)ccn1
remaining binding (cell-free assay; competition with immobilised ligand; 1 µM): 78%

CCCCNc1ncc2c(-c3ccc(F)cc3)nn(C[C@H]3CC[C@H](N)CC3)c2n1
inhibition (target engagement in cells; inhibitor; chemoproteomics; 20 mM): 26.4%

CN(C)C(=O)Cn1cc(-c2nc([C@@](C)(c3ccc(-c4cnc(N)nc4)cc3)C3CC3)no2)cn1
remaining binding (cell-free assay; competition with immobilised ligand; 1 µM): 77%

CC/C(=N\NC(=O)NCc1cccc(O)c1)c1ccc(O)c(C)c1O
inhibition (enzyme activity; inhibitor; 0.1 µM): -1.8%

COc1cccc(CNC(=O)c2nc3scc(COCc4ccc(C(=O)O)cc4)c3c(=O)[nH]2)c1
remaining binding (cell-free assay; competition with immobilised ligand; 1 µM): 100%

Nc1nc(Nc2ccccc2)sc1C(=O)c1c(F)cccc1F
remaining activity (enzyme activity; inhibitor; 10 µM): 88%

O=C(Nc1cnn(-c2csc(C(=O)NC3COC3)c2)c1)Nc1c(F)cccc1Cl
remaining activity (enzyme activity; inhibitor; 5 µM): 91.2%

CCCOc1ccc([C@H]2[C@H](C(=O)O)[C@@H](c3ccc4c(c3)OCO4)CN2CC(=O)Nc2c(CC)cccc2CC)cc1
remaining binding (cell-free assay; competition with immobilised ligand; 1 µM): 99%
